One may read the Cmax as the peak of the concentration-time curve. As a reminder, the Tmax is the time from dosing to the highest level. What is called AUC is the area under the concentration-time curve, a measure of exposure.

Here are results for one molecule from ChEMBL document CHEMBL1255392, “Pharmacokinetics of acyclovir and its metabolites in cerebrospinal fluid and systemic circulation after administration of high-dose valacyclovir in subjects with normal and impaired renal function” (Antimicrob Agents Chemother, 2010).

Data set [1] has as its system Homo sapiens. The data set is described as follows: Drug level in human plasma with normal renal function assessed as 8-OH acyclovir level at 2000 mg, po every 6 hrs measured after fifth dose by LC/MS. The settings on record: in vivo, read-out: Drug uptake. The class given is ADME, organism-based. The method, boiled down: (§1)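 Six volunteers with normal renal function fasted from 8 h before to 2 h after the fifth dose. Intrathecal-catheter CSF and venous blood were sampled at 0–8 h and stored at −70°C. Noncompartmental Cmax, tmax and AUCτ (0–6 h) were derived; Cavg = AUCτ/τ.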

Data set [2] has as its system Homo sapiens. The data set is described as follows: Drug level in human plasma with chronic kidney disease assessed as 8-OH acyclovir level at 1500 mg, po every 12 hrs measured after fifth dose by LC/MS. The settings on record: in vivo, read-out: Drug uptake. The class given is ADME, organism-based. The procedure, abridged: (§2)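 Three CKD adults (CrCl ~15–30 ml/min) fasted around the final dose. Lumbar intrathecal catheter CSF and EDTA venous blood were taken predose and at 0.5–8 h plus 12 h, then stored at −70°C. Metabolites in serum/CSF were measured by SPE with isotope-labelled internal standards, reversed-phase HPLC and positive-ion MRM MS.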

For data set [3], the system named is Homo sapiens. The data set is described as follows: Drug level in human CSF with normal renal function assessed as 8-OH acyclovir level at 2000 mg, po every 6 hrs measured after fifth dose by LC/MS. Format: ADME, organism-based. The conditions noted are these: in vivo, read-out: Drug uptake. The method, boiled down: as §1
Data set [4] relates to Homo sapiens. As to the kind of experiment: Drug level in human CSF with chronic kidney disease assessed as 8-OH acyclovir level at 1500 mg, po every 12 hrs measured after fifth dose by LC/MS. The class given is ADME, organism-based. The settings on record: in vivo, read-out: Drug uptake. The method, boiled down: as §2
The test system of data set [5] is Homo sapiens. As to the kind of experiment: Cmax in human systemic circulation with normal renal function assessed as 8-OH-ACV level at 2000 mg, po every 6 hrs measured after fifth dose by LC/MS. The conditions noted are these: in vivo. Format: ADME, organism-based. Also noted: dose 2000 mg, route oral. The procedure, abridged: as §1
Data set [6] has as its system Homo sapiens. The data set is described as follows: Cmax in human CSF with normal renal function assessed as 8-OH-ACV level at 2000 mg, po every 6 hrs measured after fifth dose by LC/MS. The class given is ADME, organism-based, Cerebrospinal fluid. Also noted: dose 2000 mg, route oral. The conditions noted are these: in vivo. The method, boiled down: as §1
In data set [7] the test system is Homo sapiens. As to the kind of experiment: Cmax in human systemic circulation with chronic kidney disease assessed as 8-OH-ACV level at 1500 mg, po every 12 hrs measured after fifth dose by LC/MS. The class given is ADME, organism-based. Also noted: dose 1500 mg, route oral. The settings on record: in vivo. The method, boiled down: as §2
Data set [8] has as its system Homo sapiens. As to the kind of experiment: Cmax in human CSF with chronic kidney disease assessed as 8-OH-ACV level at 1500 mg, po every 12 hrs measured after fifth dose by LC/MS. The settings on record: in vivo. The class given is ADME, organism-based, Cerebrospinal fluid. Also noted: dose 1500 mg, route oral. The method, boiled down:
as §2

In data set [9] the test system is Homo sapiens. The data set is described as follows: Tmax in human systemic circulation with normal renal function assessed as 8-OH-ACV level at 2000 mg, po every 6 hrs measured after fifth dose by LC/MS. The class given is ADME, organism-based. The conditions noted are these: in vivo. The method, boiled down: as §1
The test system of data set [10] is Homo sapiens. The data set is described as follows: Tmax in human CSF with normal renal function assessed as 8-OH-ACV level at 2000 mg, po every 6 hrs measured after fifth dose by LC/MS. The class given is ADME, organism-based, Cerebrospinal fluid. The settings on record: in vivo. The procedure, abridged: as §1
Data set [11] relates to Homo sapiens. As to the kind of experiment: Tmax in human systemic circulation with chronic kidney disease assessed as 8-OH-ACV level at 1500 mg, po every 12 hrs measured after fifth dose by LC/MS. Format: ADME, organism-based. The settings on record: in vivo. The method, boiled down: as §2
Data set [12] concerns Homo sapiens. The data set is described as follows: Tmax in human CSF with chronic kidney disease assessed as 8-OH-ACV level at 1500 mg, po every 12 hrs measured after fifth dose by LC/MS. Format: ADME, organism-based, Cerebrospinal fluid. The conditions noted are these: in vivo. The procedure, abridged:
as §2

Data set [13] deals with Homo sapiens. The data set is described as follows: AUC (0 to 6 hrs) in human systemic circulation with normal renal function assessed as 8-OH-ACV level at 2000 mg, po every 6 hrs measured after fifth dose by LC/MS. Format: ADME, organism-based, Plasma. Also noted: dose 2000 mg, time < 6 hr, route oral. The settings on record: in vivo. The procedure, abridged: as §1
The test system of data set [14] is Homo sapiens. The data set is described as follows: AUC (0 to 6 hrs) in human CSF with normal renal function assessed as 8-OH-ACV level at 2000 mg, po every 6 hrs measured after fifth dose by LC/MS. Format: ADME, organism-based. Also noted: dose 2000 mg, time < 6 hr, route oral. The conditions noted are these: in vivo. The procedure, abridged:
as §1

The test system of data set [15] is Homo sapiens. The data set is described as follows: AUC (0 to 12 hrs) in human systemic circulation with chronic kidney disease assessed as 8-OH-ACV level at 1500 mg, po every 12 hrs measured after fifth dose by LC/MS. Format: ADME, organism-based. Also noted: dose 1500 mg, time < 12 hr, route oral. The conditions noted are these: in vivo. The procedure, abridged:
as §2

Data set [16] has as its system Homo sapiens. The data set is described as follows: AUC (0 to 12 hrs) in human CSF with chronic kidney disease assessed as 8-OH-ACV level at 1500 mg, po every 12 hrs measured after fifth dose by LC/MS. The conditions noted are these: in vivo. Format: ADME, organism-based. Also noted: dose 1500 mg, time < 12 hr, route oral. The method, boiled down:
as §2

Data set [17] deals with Homo sapiens. The data set is described as follows: Ratio of Cmax in human CSF to Cmax in human plasma with normal renal function assessed as 8-OH-ACV level at 2000 mg, po every 6 hrs measured after fifth dose by LC/MS. Format: ADME, organism-based. The method, boiled down:
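For each normal-renal-function subject, the metabolite CSF Cmax was divided by the serum Cmax from samples taken 0–8 h after the fifth dose. Both were measured by LC/MS with isotope-labelled internal standards, and the ratio is given as mean ± SD.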

The test system of data set [18] is Homo sapiens. As to the kind of experiment: Ratio of Cmax in human CSF to Cmax in human plasma with chronic kidney disease assessed as 8-OH-ACV level at 1500 mg, po every 12 hrs measured after fifth dose by LC/MS. Format: ADME, organism-based.

Structures are written as SMILES.

For `Nc1nc2c(nc(O)n2COCCO)c(=O)[nH]1`, the concentration in data set [1] worked out at 0.24 µM; in data set [2], 1.4 µM; in data set [3] it was 0.06 µM; in data set [4], 0.26 µM. Moreover, the Cmax in data set [5] is 0.32 µM; in [6], 0.062 µM; in data set [7], 1.6 µM; in data set [8], 0.29 µM. Moreover, the Tmax in [9] worked out at 3.5 h; in data set [10], 2.4 h; in data set [11] it was 4 h; in [12] it was 7 h. Moreover, the area under the curve (AUC) in data set [13] came to 1400 nM·h; in [14], 340 nM·h; in data set [15], 17000 nM·h; in data set [16] it was 3100 nM·h. For the same molecule, the Ratio in [17] is listed as 0.2; in [18] it was 0.19.
